According to PMC5026623 (Circulation research, 2016):

Target: apoA1 (Homo sapiens, UniProt P02647)
Test: surface plasmon resonance, protein immobilised on CM5 chip
Format: binding
Procedure, shortened: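 Biosensor binding-kinetics run: apoA1 covalently coupled to a CM5 sensor chip, with apoA2 and apoE coupled the same way for comparison. Kinetics of test lipid binding to the immobilised protein recorded.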

Chain of apoA1 (P02647 25-267): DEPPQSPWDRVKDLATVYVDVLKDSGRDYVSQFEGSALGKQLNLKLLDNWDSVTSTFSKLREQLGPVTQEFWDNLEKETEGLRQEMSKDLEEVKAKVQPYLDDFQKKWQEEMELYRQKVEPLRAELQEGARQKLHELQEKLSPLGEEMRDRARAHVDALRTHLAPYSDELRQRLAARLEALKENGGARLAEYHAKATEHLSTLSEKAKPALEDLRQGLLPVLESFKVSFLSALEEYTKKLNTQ

Kd: 0.14 µM
Substance: PIP2
